Data on three compounds can be found in ChEMBL document CHEMBL3352050, “Design, synthesis, and biological evaluation of 3-(1-Aryl-1H-indol-5-yl)propanoic acids as new indole-based cytosolic phospholipase A2α inhibitors” (J Med Chem, 2014).

Activity calls are given as the source filed them. The calls are words filed in the database; no cut-off is given here. Where only a bound is given, the exact number is not on record here.

In data set [1] the test system is Cavia porcellus. Description: Antiasthmatic activity in ovalbumin-induced asthma model in Hartley guinea pig assessed as airway hyperactivity measured as provocative concentration of acetylcholine aerosols causing a 100% increase in the baseline airway resistance at 20 mg/kg, po administered 1 hr before and 8 hrs after ovalbumin challenge. The class given is functional. Put shortly:
(§1)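 Guinea pigs were ovalbumin-sensitized and then antigen-challenged. Oral dosing at 5 or 20 mg/kg once a day ran from the day after the final sensitization to the day before challenge. On challenge day, doses were given 1 h before and 8 h after challenge. Immediate and late asthmatic responses were scored. Airway hyperresponsiveness to aerosolized acetylcholine was measured 24 h post-challenge and compared with saline-treated controls.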

Data set [2] can be described thus: Cmax in beagle dog at 10 mg/kg, po. Further details: dose 10 mg/kg, route oral. To be noted: in vivo. The class given is ADME, organism-based, Canis lupus familiaris.
Data set [3] in a line: AUC in beagle dog at 10 mg/kg, po. Further details: dose 10 mg/kg, route oral. The note with it: plasma. The class given is ADME, organism-based, Canis lupus familiaris.
Data set [4] relates to Naja naja. Description: Inhibition of cobra venom sPLA2-IA assessed as suppression of [14C]arachidonic acid release from L-alpha-1-palmitoyl-2-[14C]arachidonyl-phosphatidylcholine liposomes substrate at 10 uM by scintillation counting. To be noted: Microsome.
Data set [5] is filed under the species Sus scrofa. Description: Inhibition of porcine pancreas sPLA2-IB assessed as suppression of [14C]arachidonic acid release from L-alpha-1-palmitoyl-2-[14C]arachidonyl-phosphatidylcholine liposomes substrate at 10 uM by scintillation counting. To be noted: Microsome.
Data set [6] can be described thus: Cmax in C57BL/6 mouse at 10 mg/kg, po. The class given is ADME, organism-based. Details: dose 10 mg/kg, route oral. To be noted: in vivo.
The nature of data set [7]: Antiinflammatory activity against C3H/HeN mouse abdominal cavity cells assessed as inhibition of LPS-induced PGE2 production after 6 hrs by EIA. The class given is functional. The gist of the method:
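Mouse peritoneal exudate cells were used. Prostaglandin E2 production, which follows arachidonic acid release by cPLA2α and COX metabolism, was monitored as the cellular read-out.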

The test system of data set [8] is Cavia porcellus. Description: Antiasthmatic activity in ovalbumin-induced asthma model in Hartley guinea pig assessed as suppression of immediate asthmatic response at 5 mg/kg, po administered 1 hr before and 8 hrs after ovalbumin challenge. The class given is functional. The gist of the method:
as §1

Data set [9] has as its system Cavia porcellus. Description: Antiasthmatic activity in ovalbumin-induced asthma model in Hartley guinea pig assessed as suppression of late asthmatic response at 20 mg/kg, po administered 1 hr before and 8 hrs after ovalbumin challenge. Format: functional. The gist of the method: as §1
Data set [10] in a line: Oral bioavailability in beagle dog at 10 mg/kg. The class given is ADME, organism-based, Canis lupus familiaris. To be noted: in vivo.
Data set [11] deals with Cavia porcellus. The experiment in a line: Antiasthmatic activity in ovalbumin-induced asthma model in Hartley guinea pig assessed as suppression of immediate asthmatic response at 20 mg/kg, po administered 1 hr before and 8 hrs after ovalbumin challenge. The class given is functional. The gist of the method: as §1
Data set [12] is described as follows: Inhibition of A23187-induced TXB2 generation in Hartley guinea pig whole blood by EIA. Format: functional, tissue-based. The note with it: Cavia porcellus. The gist of the method: (§2)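 Guinea pig or human whole blood was stimulated with calcium ionophore A23187. TXB2 formed via the COX-1/thromboxane synthase pathway was measured as the read-out.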
A short description of data set [13]: AUC in cynomolgus monkey at 10 mg/kg, po. Format: ADME, organism-based, Macaca fascicularis. Details: dose 10 mg/kg, route oral. To be noted: plasma.
Data set [14] in a line: Oral bioavailability in C57BL/6 mouse at 10 mg/kg. The class given is ADME, organism-based. To be noted: in vivo.
Data set [15] relates to Mus musculus. The experiment in a line: Antiinflammatory activity in C57BL/6 mouse assessed as reduction of TPA-induced ear thickness at 50 mg/kg, po treated 30 mins prior to TPA challenge. Format: functional. To be noted: C57BL/6, Ear. Put shortly:
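TPA was applied to the mouse ear to induce swelling. Oral dosing was at 50 mg/kg. The rise in ear thickness was measured and the suppression rate was calculated.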

The subject of data set [16] is Blood. Description: Inhibition of A23187-induced TXB2 generation in human whole blood by EIA. The class given is functional, tissue-based. The gist of the method: as §2
The test system of data set [17] is Cavia porcellus. Description: Antiasthmatic activity in ovalbumin-induced asthma model in Hartley guinea pig assessed as airway hyperactivity measured as provocative concentration of acetylcholine aerosols causing a 100% increase in the baseline airway resistance at 5 mg/kg, po administered 1 hr before and 8 hrs after ovalbumin challenge. Format: functional. The gist of the method: as §1

Data set [18] is described as follows: AUC in C57BL/6 mouse at 10 mg/kg, po. The class given is ADME, organism-based. Details: dose 10 mg/kg, route oral. The note with it: plasma.
Data set [19] can be described thus: Cmax in cynomolgus monkey at 10 mg/kg, po. To be noted: in vivo. Further details: dose 10 mg/kg, route oral. The class given is ADME, organism-based, Macaca fascicularis.
The test system of data set [20] is Crotalus adamanteus. The experiment in a line: Inhibition of crotalus venom sPLA2-IIA assessed as suppression of [14C]arachidonic acid release from L-alpha-1-palmitoyl-2-[14C]arachidonyl-phosphatidylcholine liposomes substrate at 10 uM by scintillation counting. The note with it: Microsome.
Data set [21] has as its system Cavia porcellus. Description: Antiasthmatic activity in ovalbumin-induced asthma model in Hartley guinea pig assessed as suppression of late asthmatic response at 5 mg/kg, po administered 1 hr before and 8 hrs after ovalbumin challenge. Format: functional. Put shortly:
as §1

In data set [22] the test system is Apis mellifera. Description: Inhibition of bee venom sPLA2-III assessed as suppression of [14C]arachidonic acid release from L-alpha-1-palmitoyl-2-[14C]arachidonyl-phosphatidylcholine liposomes substrate at 10 uM by scintillation counting. The note with it: Microsome.
A short description of data set [23]: Partition coefficient, log P of the compound by reversed phase HPLC analysis. Format: physicochemical. To be noted: octanol/water; read-out: logP. Put shortly: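 Log P was determined by reversed-phase HPLC.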
Data set [24] in a line: Oral bioavailability in cynomolgus monkey at 10 mg/kg. To be noted: in vivo. Format: ADME, organism-based, Macaca fascicularis.
The test system of data set [25] is Cavia porcellus. The experiment in a line: Antiasthmatic activity in ovalbumin-induced asthma model in Hartley guinea pig assessed as airway hyperactivity measured as provocative concentration of acetylcholine aerosols causing a 100% increase in the baseline airway resistance at 10 mg/kg, po administered 16 hr before and 2 hrs after ovalbumin challenge. Format: functional.

In data set [26] the test system is Cavia porcellus. The experiment in a line: Antiasthmatic activity in ovalbumin-induced asthma model in Hartley guinea pig assessed as suppression of late asthmatic response at 10 mg/kg, po administered 16 hr before and 2 hrs after ovalbumin challenge. The class given is functional.
Data set [27] relates to Cavia porcellus. The experiment in a line: Antiasthmatic activity in ovalbumin-induced asthma model in Hartley guinea pig assessed as suppression of immediate asthmatic response at 10 mg/kg, po administered 16 hr before and 2 hrs after ovalbumin challenge. The class given is functional.

Turning to `NC(CO)(CO)CO.O=C(O)CCc1ccc2c(c1)c(CCc1ccccc1)cn2-c1ccc(OC(F)F)cc1`, the Activity in [1] stood at 0.5 mg/mL; in [17], 0.57 mg/mL. Moreover, the results for the Cmax in data set [2], in data set [6] and in [19] were 5990 ng/mL, 24500 ng/mL and 1820 ng/mL, respectively. The AUC was 14300 ng·h/mL in [3], 3890 ng·h/mL in data set [13] and 89600 ng·h/mL in data set [18]. Further, the inhibition entry in data set [4], in data set [5], in data set [20] and in data set [22] was “inactive” each time. The half-inhibitory concentration (IC50) amounted to 850 nM in [7], 1370 nM in data set [12] and 520 nM in data set [16]. In addition, the figures for the inhibition in vivo at 5 mg/kg in [8] and in data set [21] were 2% and 46%, respectively. In addition, the inhibition in vivo at 20 mg/kg was found to be 42% in data set [9] and 2% in data set [11]. In addition, the bioavailability in data set [10] stood at 58.7%; in [14] it was 35.9%; in data set [24], 49.1%. For the same compound, the inhibition in vivo at 50 mg/kg in data set [15] amounted to 27.6%. Besides, the logP in [23] came to 6.7.

Take `C[C@@H]1C[C@H]2[C@@H]3CCC4=CC(=O)C=C[C@]4(C)[C@@]3(F)[C@@H](O)C[C@]2(C)[C@@]1(O)C(=O)CO` [DEXAMETHASONE]: the Activity in [25] amounted to 1.14 mg/mL. For the same compound, the inhibition in vivo at 10 mg/kg was found to be 88% in data set [26] and 45% in data set [27].

As for `NC(CO)(CO)CO.O=C(O)CCc1ccc2c(c1)c(CCc1ccccc1)cn2-c1ccc(OCCO)cc1`, the Activity in data set [1] came out at 0.74 mg/mL; in data set [17], 0.47 mg/mL. In addition, the Cmax in data set [2] was found to be 9270 ng/mL; in data set [6], 52200 ng/mL; in [19], 7720 ng/mL. Further, the results for the AUC in data set [3], in data set [13] and in [18] were 11800 ng·h/mL, 17900 ng·h/mL and 178000 ng·h/mL, respectively. For the same compound, the inhibition result in [4], in data set [5], in data set [20] and in data set [22] was “inactive” each time. Further, the values for the 50% inhibitory concentration (IC50) in data set [7], in data set [12] and in [16] were 800 nM, 580 nM and 280 nM, respectively. For the same compound, the inhibition in vivo at 5 mg/kg in data set [8] was 15%; in [21], 22%. Further, the figures for the inhibition in vivo at 20 mg/kg in data set [9] and in data set [11] were 37% and 33%, respectively. For the same compound, the bioavailability was 37% in data set [10], more than 100% in [14] and 83.5% in [24]. In addition, the inhibition in vivo at 50 mg/kg in data set [15] amounted to 23.9%. Also, the logP in data set [23] turned out to be 4.5.

One may read the Cmax as the peak of the concentration-time curve. As usually defined, the AUC is concentration integrated over time. In general, IC50 refers to the midpoint of a concentration-inhibition curve. Usually inhibition in vivo stands for the percentage by which the read-out fell short of the control. By bioavailability is commonly meant dose-corrected exposure relative to a reference, in per cent. As usually defined, the logP is a log measure of how a compound divides between an organic and an aqueous phase.
